Measurements taken from ChEMBL document CHEMBL3763086, “Salicylanilide N-monosubstituted carbamates: Synthesis and in vitro antimicrobial activity” (2016).
Values after ≈ are worked out from the molar mass of the structure shown.

What was measured:
Assay type in all cases: functional
Staphylococcus aureus [1] = assay: Antibacterial activity against methicillin-resistant Staphylococcus aureus H 5996/08 after 24 hrs by microbroth dilution method; settings: H 5996/08, 24 h
Outline: (§1)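 Microdilution broth method modified after M07-A07 in Mueller-Hinton broth adjusted to pH 7.4 (±0.2). Inoculum prepared in sterile water to 0.5 McFarland (1.5 × 10^8 CFU/mL). MIC taken as growth reduction versus control (IC95 per table header), read visually and spectrophotometrically at 540 nm after 24 and 48 h incubation in the dark.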

Candida tropicalis [2] = assay: Antifungal activity against Candida tropicalis 156 after 24 hrs by microbroth dilution method; settings: Candida tropicalis, 156, 24 h
Candida albicans [3] = assay: Antifungal activity against Candida albicans ATCC 44859 after 48 hrs by microbroth dilution method; settings: ATCC 44859, 48 h
Trichosporon asahii [4] = assay: Antifungal activity against Trichosporon asahii 1188 after 24 hrs by microbroth dilution method; settings: Trichosporon asahii, 1188, 24 h
[5] = tested on: Staphylococcus epidermidis; assay: Antibacterial activity against Staphylococcus epidermidis H 6966/08 after 48 hrs by microbroth dilution method; settings: H 6966/08, 48 h
Outline: (§2)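 Microbroth dilution modified per M07-A07 in Mueller-Hinton broth, pH 7.4 (±0.2). Inoculum in sterile water adjusted to 0.5 McFarland. MIC taken as growth reduction of at least 90% (IC90) versus control, read visually and at 540 nm after 24 and 48 h incubation in the dark.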

Lichtheimia corymbifera [6] = assay: Antifungal activity against Absidia corymbifera 272 after 48 hrs by microbroth dilution method; settings: Lichtheimia corymbifera, 272, 48 h
Escherichia coli [7] = assay: Antibacterial activity against Escherichia coli CCM 4517 after 48 hrs by microbroth dilution method; settings: CCM 4517, 48 h; outline: as §2
Lichtheimia corymbifera [8] = assay: Antifungal activity against Absidia corymbifera 272 after 24 hrs by microbroth dilution method; settings: Lichtheimia corymbifera, 272, 24 h
Staphylococcus aureus [9] = assay: Antibacterial activity against methicillin-resistant Staphylococcus aureus H 5996/08 after 48 hrs by microbroth dilution method; settings: H 5996/08, 48 h; outline: as §1
Pichia kudriavzevii [10] = assay: Antifungal activity against Candida krusei E28 after 48 hrs by microbroth dilution method; settings: E28, 48 h
Candida albicans [11] = assay: Antifungal activity against Candida albicans ATCC 44859 after 24 hrs by microbroth dilution method; settings: ATCC 44859, 24 h
Candida tropicalis [12] = assay: Antifungal activity against Candida tropicalis 156 after 48 hrs by microbroth dilution method; settings: Candida tropicalis, 156, 48 h
Trichosporon asahii [13] = assay: Antifungal activity against Trichosporon asahii 1188 after 48 hrs by microbroth dilution method; settings: Trichosporon asahii, 1188, 48 h
[14] = tested on: Staphylococcus epidermidis; assay: Antibacterial activity against Staphylococcus epidermidis H 6966/08 after 24 hrs by microbroth dilution method; settings: H 6966/08, 24 h; outline: as §2
Enterococcus sp. [15] = assay: Antibacterial activity against Enterococcus sp. J 14365/08 after 24 hrs by microbroth dilution method; settings: J 14365/08, 24 h; outline: as §2
Pichia kudriavzevii [16] = assay: Antifungal activity against Candida krusei E28 after 24 hrs by microbroth dilution method; settings: E28, 24 h
Klebsiella pneumoniae [17] = assay: Antibacterial activity against ESBL-positive Klebsiella pneumoniae J 14368/08 after 48 hrs by microbroth dilution method; settings: J 14368/08, 48 h; outline: as §2
[18] = tested on: Trichophyton mentagrophytes; assay: Antifungal activity against Trichophyton mentagrophytes 445 after 120 hrs by microbroth dilution method; settings: Trichophyton mentagrophytes, 445, 120 h
Enterococcus sp. [19] = assay: Antibacterial activity against Enterococcus sp. J 14365/08 after 48 hrs by microbroth dilution method; settings: J 14365/08, 48 h; outline: as §2
Klebsiella pneumoniae [20] = assay: Antibacterial activity against Klebsiella pneumoniae D 11750/08 after 48 hrs by microbroth dilution method; settings: D 11750/08, 48 h; outline: as §2
Nakaseomyces glabratus [21] = assay: Antifungal activity against Candida glabrata 20/I after 24 hrs by microbroth dilution method
[22] = tested on: Trichophyton mentagrophytes; assay: Antifungal activity against Trichophyton mentagrophytes 445 after 72 hrs by microbroth dilution method; settings: Trichophyton mentagrophytes, 445, 72 h
Staphylococcus aureus [23] = assay: Antibacterial activity against Staphylococcus aureus CCM 4516/08 after 48 hrs by microbroth dilution method; settings: CCM 4516/08, 48 h; outline: as §1
Klebsiella pneumoniae [24] = assay: Antibacterial activity against Klebsiella pneumoniae D 11750/08 after 24 hrs by microbroth dilution method; settings: D 11750/08, 24 h; outline: as §2
Klebsiella pneumoniae [25] = assay: Antibacterial activity against ESBL-positive Klebsiella pneumoniae J 14368/08 after 24 hrs by microbroth dilution method; settings: J 14368/08, 24 h; outline: as §2
Nakaseomyces glabratus [26] = assay: Antifungal activity against Candida glabrata 20/I after 48 hrs by microbroth dilution method
Staphylococcus aureus [27] = assay: Antibacterial activity against Staphylococcus aureus CCM 4516/08 after 24 hrs by microbroth dilution method; settings: CCM 4516/08, 24 h; outline: as §2
Escherichia coli [28] = assay: Antibacterial activity against Escherichia coli CCM 4517 after 24 hrs by microbroth dilution method; settings: CCM 4517, 24 h; outline: as §2

| SMILES | MIC (Staphylococcus aureus [1]) [µM] | MIC (Candida tropicalis [2]) [µM] | MIC (Candida albicans [3]) [µM] | MIC (Trichosporon asahii [4]) [µM] | MIC [5] [µM] | MIC (Lichtheimia corymbifera [6]) [µM] | MIC (Escherichia coli [7]) [µM] | MIC (Lichtheimia corymbifera [8]) [µM] | MIC (Staphylococcus aureus [9]) [µM] | MIC (Pichia kudriavzevii [10]) [µM] | MIC (Candida albicans [11]) [µM] | MIC (Candida tropicalis [12]) [µM] | MIC (Trichosporon asahii [13]) [µM] | MIC [14] [µM] | MIC (Enterococcus sp. [15]) [µM] | MIC (Pichia kudriavzevii [16]) [µM] | MIC (Klebsiella pneumoniae [17]) [µM] | MIC [18] [µM] | MIC (Enterococcus sp. [19]) [µM] | MIC (Klebsiella pneumoniae [20]) [µM] | further results |
| --- | --- | --- | --- | --- | --- | --- | --- | --- | --- | --- | --- | --- | --- | --- | --- | --- | --- | --- | --- | --- | --- |
| O=C(NC1CCCCC1)Oc1ccccc1C(=O)Nc1ccccc1 | 500 (≈ 169 µg/mL) | > 500 | > 500 | > 500 | 500 (≈ 169 µg/mL) | > 500 | > 500 | > 500 | 500 (≈ 169 µg/mL) | > 500 | > 500 | > 500 | > 500 | 500 (≈ 169 µg/mL) | 500 (≈ 169 µg/mL) | > 500 | > 500 | > 500 | 500 (≈ 169 µg/mL) | > 500 | MIC (Nakaseomyces glabratus [21]): > 500 µM; MIC [22]: > 500 µM; MIC (Staphylococcus aureus [23]): 250 µM (≈ 84.6 µg/mL); MIC (Klebsiella pneumoniae [24]): > 500 µM; MIC (Klebsiella pneumoniae [25]): > 500 µM; MIC (Nakaseomyces glabratus [26]): > 500 µM; MIC (Staphylococcus aureus [27]): 250 µM (≈ 84.6 µg/mL); MIC (Escherichia coli [28]): > 500 µM |
| O=C(NCc1ccccc1)Oc1ccc(Cl)cc1C(=O)Nc1ccc(F)cc1 | 15.6 (≈ 6.23 µg/mL) | > 250 | > 250 | 125 (≈ 49.9 µg/mL) | 15.6 (≈ 6.23 µg/mL) | > 250 | > 500 | 250 (≈ 99.7 µg/mL) | 31.2 (≈ 12.5 µg/mL) | > 250 | 250 (≈ 99.7 µg/mL) | > 250 | > 250 | 15.6 (≈ 6.23 µg/mL) | > 500 | 250 (≈ 99.7 µg/mL) | > 500 | 250 (≈ 99.7 µg/mL) | > 500 | > 500 | MIC (Nakaseomyces glabratus [21]): 125 µM (≈ 49.9 µg/mL); MIC [22]: 250 µM (≈ 99.7 µg/mL); MIC (Staphylococcus aureus [23]): 15.6 µM (≈ 6.23 µg/mL); MIC (Klebsiella pneumoniae [24]): > 500 µM; MIC (Klebsiella pneumoniae [25]): > 500 µM; MIC (Nakaseomyces glabratus [26]): > 250 µM; MIC (Staphylococcus aureus [27]): 15.6 µM (≈ 6.23 µg/mL); MIC (Escherichia coli [28]): > 500 µM |
